Holding throughout (format): functional
The nature of test [1]: Antioxidant activity assessed as DPPH reducing activity. An outline of the steps: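 DPPH radical (0.025 g/L in MeOH, prepared daily) mixed with sample in MeOH, maximum concentration 200 µg/mL; vehicle control. Absorbance read at 515 nm after 10 min. Remaining DPPH calculated from a calibration curve. α-Tocopherol served as positive control. Run in triplicate; EC50 obtained by the Litchfield and Wilcoxon method.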
For orientation: DPPH is a stable violet radical that fades when it is reduced.

For the next test, the system named is Staphylococcus aureus. Kind of test: Antibacterial activity against Staphylococcus aureus ATCC 6538 after 24 hrs by broth microdilution assay. An outline of the steps:
(§1)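 Broth microdilution in Triptone, in duplicate, per NCCLS. Samples dissolved in DMSO, then diluted in Triptone; final concentrations 2 to 0.0078 mg/mL for the pure compound and 16 to 0.031 mg/mL for extracts. Inoculum 10^5 CFU/mL. Incubation 24 h at 37 °C, read visually from below. MIC taken as the lowest concentration inhibiting growth. Controls: growth without sample, and DMSO blank.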
A general note: Broth dilution looks for growth in wells or tubes with falling amounts of substance.

Test [2] relates to Staphylococcus epidermidis. Briefly: Antibacterial activity against Staphylococcus epidermidis ATCC 12228 after 24 hrs by broth microdilution assay. The method, boiled down:
as §1

Another test relates to Pseudomonas aeruginosa. Briefly: Antibacterial activity against Pseudomonas aeruginosa ATCC 9027 after 24 hrs by broth microdilution assay. The method, boiled down: as §1
In a further test the test system is Escherichia coli. Briefly: Antibacterial activity against Escherichia coli ATCC 8739 after 24 hrs by broth microdilution assay. The method, boiled down: as §1
Another test relates to Candida albicans. Kind of test: Antifungal activity against Candida albicans ATCC 10231 after 24 hrs by broth microdilution assay. The method, boiled down: (§2)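 ATCC strain in 96-well broth microdilution, run in duplicate following NCCLS guidance. Samples were dissolved in DMSO, then diluted in Triptone as serial dilutions: final 16 to 0.031 mg/mL for extracts, 2 to 0.0078 mg/mL for the pure compound. Inoculum suspension was 10^5 CFU/mL. Growth-control and DMSO blank wells were included. Plates were incubated 24 h at 37 °C. MIC is the lowest concentration inhibiting visible growth.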

The next test concerns Aspergillus niger. Briefly: Antifungal activity against Aspergillus niger ATCC 16404 after 24 hrs by broth microdilution assay. The conditions noted are these: ATCC 16404, 24 h. An outline of the steps:
as §1

The next test deals with Bacillus spizizenii. Briefly: Antibacterial activity against Bacillus subtilis subsp. […] after 24 hrs by broth microdilution assay. An outline of the steps:
as §2

In brackets after ≈: the same amount, converted by molar mass. Bounds are passed on as bounds.

What is called EC50 is the concentration at which the effect is half-maximal. `Cc1c(C)c2c(c(C)c1O)CC[C@@](C)(CCC[C@H](C)CCC[C@H](C)CCCC(C)C)O2` [ALPHA-TOCOPHEROL]: in test [1], the concentration giving a half-maximal response (EC50) is 10.1 µg/mL (≈ 23.4 µM).
One may read the MIC as the lowest concentration found to suppress growth. What is called MBC is the smallest concentration meeting the test's criterion for killing. Read a high MBC as less potent killing. For `O=C(/C=C/c1ccc(O)c(O)c1)O[C@H](Cc1ccc(O)c(O)c1)C(=O)O` [ROSMARINIC ACID], the half-maximal effective concentration (EC50) in test [1] amounted to 3.1 µg/mL (≈ 8.6 µM). The MIC against Staphylococcus aureus (ATCC 6538, 24 h) is 120 µg/mL (≈ 333 µM); in test [2] (ATCC 12228, 24 h), 120 µg/mL (≈ 333 µM); in the test with Pseudomonas aeruginosa (ATCC 9027, 24 h) it was over 2000 µg/mL; against Escherichia coli (ATCC 8739, 24 h), over 2000 µg/mL; in the test with Candida albicans (ATCC 10231, 24 h), over 2000 µg/mL; in the test on Aspergillus niger, over 2000 µg/mL. Moreover, the MBC is 120 µg/mL (≈ 333 µM) against Staphylococcus aureus (ATCC 6538, 48 h, in the assay text read “48 hrs” for “24 hrs”); 120 µg/mL (≈ 333 µM) in test [2] (ATCC 12228, 48 h, in the assay text read “48 hrs” for “24 hrs”); 120 µg/mL (≈ 333 µM) with Bacillus spizizenii (ATCC 6633, 24 h, in the assay text read “ATCC 6633” for “ATCC 9027”).
With GENTAMICIN, the minimum inhibitory concentration (MIC) in the test on Staphylococcus aureus amounted to 1 µg/mL; in test [2], 1 µg/mL; in the test on Pseudomonas aeruginosa, 4 µg/mL; in the test on Escherichia coli it was 4 µg/mL; in the test on Bacillus spizizenii, 1 µg/mL.
For the compound NYSTATIN, in the test with Candida albicans, the MIC was 1 µg/mL.
